Experimental data pooled from the literature.
Protocols differ between the studies behind these lines.
Target: Serine/threonine-protein kinase pim-3 (PIM3, Homo sapiens, UniProt Q86V86)

With `N#CCCc1ccc2c(c1)-c1[nH]c3ccc([N+](=O)[O-])cc3c1CC(=O)N2` the remaining signal was 70.9% (cell-free assay; 0.5 µM).
`O=C(O)[C@H]1[C@H](Cn2nnc3ccccc3c2=O)CC[C@@H]1C(=O)c1ccc(OCCC2CCOCC2)cc1` gave a remaining binding of 86% (cell-free assay; competition with immobilised ligand; 1 µM).
`CN(c1ncccc1CNc1nc(Nc2ccc3c(c2)CC(=O)N3)ncc1C(F)(F)F)S(C)(=O)=O` has an inhibition of 21.2% (enzyme activity; inhibitor; 1 µM).
`CCC(=O)N[C@H]1CC[C@@H](C(=O)N(C)c2ccc(-c3nc4ccccc4o3)cc2)C1` gave a remaining binding of 100% (cell-free assay; competition with immobilised ligand; 1 µM).
With `COc1cc(Nc2cnc(C#N)c(O[C@H](C)CN(C)C)n2)ncc1-c1cnn(C)c1` the remaining activity was 58% (enzyme activity; inhibitor; radiometric; 1 µM).
With `CCN(CC)c1ccc(C2=NNC(=O)CC2C)cc1[N+](=O)[O-]` (stereo not drawn) the remaining activity was 96% (enzyme activity; inhibitor; 10 µM).
The remaining binding of `O=c1nc(-c2ccccn2)sc2ccccc12` is reported as 100% (binding; competition with immobilised ligand; 1 µM).
For `Cc1cnc(NC2CCOCC2)nc1-n1cnc(C(=O)NC(CN)c2cc(F)cc(Cl)c2)c1` (stereo not drawn), the remaining activity was 95% (enzyme activity; inhibitor; radiometric; 1 µM).
`COc1cc2c(N3CCN(C(=O)Nc4ccc(OC(C)C)cc4)CC3)ncnc2cc1OCCCN1CCCCC1` has a remaining signal of 100% (cell-free assay; 0.5 µM).
For `Cc1sc(C(=O)NC2COC2)cc1-n1cc(NC(=O)Nc2c(F)cccc2Cl)cn1`, the remaining activity was 129% (enzyme activity; inhibitor; 10 µM).
`CC(=O)C1=C(C)N(c2cccc(C(F)(F)F)c2)C(=O)N[C@@H]1c1ccc(C#N)nc1` has a remaining binding of 100% (cell-free assay; competition with immobilised ligand; 1 µM).
`COc1cc(/C=C/C(=O)CC(=O)/C=C/c2ccc(O)c(OC)c2)ccc1O` gave an activity vs control of 12% (enzyme activity; inhibitor; 1 µM).
With `CCCS(=O)(=O)Nc1ccc(F)c(C(=O)c2c[nH]c3ncc(-c4ccc(Cl)cc4)cc23)c1F` the inhibition was less than 10% (enzyme activity; inhibitor; 1 µM).
With `O=C(N1CCS(=O)(=O)CC1)N1C[C@H](c2ccc(OC(F)(F)F)cc2)C[C@H](c2nc(C3CC3)no2)C1` the remaining binding was 100% (cell-free assay; competition with immobilised ligand; 1 µM).
For `Nc1nc(Nc2ccccc2)sc1C(=O)c1c(F)cccc1F`, the remaining activity was 69% (enzyme activity; inhibitor; 10 µM).
`Cc1ccc(NC(=O)c2ccc(C)c(C(F)(F)F)c2)cc1C#Cc1nn(C2CCC(O)CC2)c2ncnc(N)c12` (stereo not drawn) gave a remaining signal of 99% (cell-free assay; 10 µM).
With `Cc1cc(NC(=O)c2cccc3cc(-c4cccc5[nH]nc(N)c45)ccc23)ccc1F` the activity vs control was 113% (enzyme activity; inhibitor; 0.1 µM).
`Oc1cccc(-c2nc(N3CCOCC3)c3oc4ncccc4c3n2)c1` has a remaining activity of 41% (enzyme activity; inhibitor; 10 µM).
`CNC(=O)c1cc(Oc2ccc(NC(=O)Nc3ccc(Cl)c(C(F)(F)F)c3)cc2)ccn1` has an inhibition of -16% (enzyme activity; inhibitor; 10 µM).
With `CC(=O)N1CCC(c2ccc(C(=O)NC3=NCCN3)cc2C(F)(F)F)CC1` the remaining binding was 100% (cell-free assay; competition with immobilised ligand; 1 µM).
With `Cc1ccc(Nc2nccc(N(C)c3ccc4c(C)n(C)nc4c3)n2)cc1S(N)(=O)=O` the remaining activity was 81.6% (enzyme activity; inhibitor; 0.5 µM).
The remaining binding of `O=C(NCc1ncc(C(F)(F)F)cc1Cl)c1ccc2c(c1)C1(CCS(=O)(=O)CC1)[C@H](C1CC1)N2S(=O)(=O)c1ccc(F)cc1` is reported as 100% (cell-free assay; competition with immobilised ligand; 1 µM).
With `CS(=O)(=O)Nc1cccc(-c2csc(NC(=O)CSc3nc4nccnc4c(=O)n3CCc3ccccc3)n2)c1` the inhibition was 1% (enzyme activity; inhibitor; 10 µM).
The remaining activity of `CC(C)(C)C(=O)c1sc(NC2CCCCC2)nc1N` is reported as 82% (enzyme activity; inhibitor; 10 µM).
With `Cc1cc(-n2nc(Cc3cc(F)cc(C(F)(F)F)c3)nc2C)ccc1C(N)=O` the remaining binding was 100% (cell-free assay; competition with immobilised ligand; 1 µM).
`CC(C)(C)c1nc2c(s1)c1nc(N)ncc1c1ccc(NS(=O)(=O)c3c(F)cccc3F)c(F)c12` gave a remaining activity of 105% (enzyme activity; inhibitor; radiometric; 1 µM).
`Cn1c2c(c3ccc(Cl)c(Cl)c31)C(C#N)C1(CCNCC1)NC2=O` (racemic) has a ΔTm of greater than 8 °C (thermal stability; DSF; 10 µM).
